The source of these data is PMC5623067 (Bioorganic & medicinal chemistry letters, 2017).

In general, IC50 refers to the concentration that gives 50% inhibition.

Several values for one entry are separate records, joined by “and”; a condition that tells them apart may be missing. Equal entries are not always repeated.

Data set [1] addresses T1, human topoisomerase IIα (Homo sapiens, UniProt P11388). Briefly: DNA relaxation assay. The data set is classed as biochemical. Particulars: 3 nM enzyme; for IC50: IC50 for inhibition of DNA relaxation, negatively supercoiled DNA.
Data set [2] has as its target T1, human topoisomerase IIα. Briefly: DNA relaxation catalyzed by 150 nM topoisomerase IIα. In kind it is biochemical. Particulars: 10 µM compound. The method, boiled down: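 Negatively supercoiled DNA relaxed by 150 nM human topoisomerase IIα with test compound present. Gels show supercoiled DNA without enzyme and enzyme-treated DNA without compound as controls. Each gel is representative of 2-4 independent experiments.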

Data set [3] concerns the target T1, human topoisomerase IIα. As to the kind of experiment: Competition assay: block of etoposide-enhanced DNA cleavage. The data set is classed as biochemical. Particulars: 100 µM etoposide; 5-100 µM compound (compound 5 up to 10 µM).
Data set [4] has as its target T1, human topoisomerase IIα. As to the kind of experiment: ATP hydrolysis catalyzed by topoisomerase IIα. The data set is classed as biochemical. The settings on record: up to 50 µM.
The target of data set [5] is T1, human topoisomerase IIα. Briefly: Inhibition of topoisomerase IIα-mediated DNA cleavage in the presence of Ca2+. In kind it is biochemical. Particulars: Ca2+ in place of Mg2+; 150 nM enzyme; xanthone up to 10 µM. The method, boiled down: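 Negatively supercoiled DNA incubated with 150 nM human topoisomerase IIα and test compound. CaCl2 was added to raise baseline enzyme-mediated DNA cleavage. Cleaved DNA was resolved on gels, with controls of DNA without enzyme and enzyme without compound. Cleavage without compound was set to 100%. Gels are representative of 3 experiments, and standard deviations come from 2-3 independent experiments.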

Data set [6] deals with T1, human topoisomerase IIα. Briefly: DNA. Particulars: kDNA decatenation. The data set is classed as biochemical.
Data set [7] is described as follows: Solubility limit noted in the assays. In kind it is physicochemical. Particulars: only used up to 10 µM.

T1 sequence (P11388 whole entry): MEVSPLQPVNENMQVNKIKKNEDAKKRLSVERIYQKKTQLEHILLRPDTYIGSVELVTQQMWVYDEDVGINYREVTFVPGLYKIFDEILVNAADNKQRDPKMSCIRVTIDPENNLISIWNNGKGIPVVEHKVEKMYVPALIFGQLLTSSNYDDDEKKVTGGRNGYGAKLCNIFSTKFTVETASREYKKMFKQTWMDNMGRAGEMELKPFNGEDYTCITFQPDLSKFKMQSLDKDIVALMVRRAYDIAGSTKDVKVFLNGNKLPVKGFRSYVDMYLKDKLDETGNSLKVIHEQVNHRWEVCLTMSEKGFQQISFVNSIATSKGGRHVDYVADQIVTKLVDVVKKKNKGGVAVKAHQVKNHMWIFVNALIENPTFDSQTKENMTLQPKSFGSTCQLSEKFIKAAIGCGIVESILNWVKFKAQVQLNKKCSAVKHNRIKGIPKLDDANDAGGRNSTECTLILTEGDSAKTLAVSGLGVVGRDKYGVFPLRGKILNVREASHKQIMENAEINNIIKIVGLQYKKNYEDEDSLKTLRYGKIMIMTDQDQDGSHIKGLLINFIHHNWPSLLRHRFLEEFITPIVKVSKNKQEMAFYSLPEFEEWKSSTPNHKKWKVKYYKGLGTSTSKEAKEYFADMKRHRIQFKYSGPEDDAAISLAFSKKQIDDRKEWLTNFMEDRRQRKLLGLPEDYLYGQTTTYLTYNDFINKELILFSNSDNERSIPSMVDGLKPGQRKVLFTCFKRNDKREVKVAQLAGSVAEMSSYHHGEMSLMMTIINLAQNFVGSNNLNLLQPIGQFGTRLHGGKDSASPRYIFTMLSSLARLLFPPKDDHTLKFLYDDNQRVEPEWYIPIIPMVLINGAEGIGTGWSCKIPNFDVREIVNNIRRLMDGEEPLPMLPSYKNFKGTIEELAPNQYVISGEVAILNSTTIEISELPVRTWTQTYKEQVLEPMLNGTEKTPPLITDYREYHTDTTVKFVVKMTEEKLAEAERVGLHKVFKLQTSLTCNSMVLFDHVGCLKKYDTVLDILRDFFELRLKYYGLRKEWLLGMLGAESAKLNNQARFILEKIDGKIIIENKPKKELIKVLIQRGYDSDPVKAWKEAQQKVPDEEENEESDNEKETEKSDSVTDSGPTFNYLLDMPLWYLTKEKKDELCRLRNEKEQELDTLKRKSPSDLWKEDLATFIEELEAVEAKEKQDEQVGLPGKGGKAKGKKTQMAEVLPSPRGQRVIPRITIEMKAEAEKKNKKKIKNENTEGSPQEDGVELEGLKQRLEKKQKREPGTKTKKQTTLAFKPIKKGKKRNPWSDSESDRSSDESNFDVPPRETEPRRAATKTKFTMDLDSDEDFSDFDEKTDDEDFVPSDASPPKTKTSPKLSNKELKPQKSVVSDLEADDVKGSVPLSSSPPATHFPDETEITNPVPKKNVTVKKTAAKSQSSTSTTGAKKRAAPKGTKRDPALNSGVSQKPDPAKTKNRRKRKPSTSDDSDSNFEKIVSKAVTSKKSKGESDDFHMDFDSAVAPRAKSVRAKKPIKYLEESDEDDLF

Take `O=c1c2ccccc2oc2cc(O)cc(O)c12` [compound 6, 1,3-dyhydroxy-9h-xanthen-9-one]: the “ability to inhibit DNA relaxation at 10 µM” value in data set [1] (10 µM) is “no ability to inhibit DNA relaxation”. Also, in data set [2], the “inhibition of DNA relaxation by 150 nM enzyme” value (from here on “inhibition of DNA relaxation”) is given as “no ability to inhibit DNA relaxation”.

Take `NCCCCNCCCNCC(O)COc1cc(O)c2c(=O)c3ccccc3oc2c1.O=C(O)C(F)(F)F.O=C(O)C(F)(F)F.O=C(O)C(F)(F)F` (stereo not drawn) [compound 4]: the half-inhibitory concentration (IC50) in data set [1] was 2.5 to 5 µM and < 5 µM. Moreover, the “ability to block DNA cleavage enhancement by etoposide” value (“ability … by etoposide” for short) in data set [3] is on record as “competed with etoposide”. Further, the “inhibition of ATP hydrolysis in the absence of DNA” value in data set [4] was “no inhibition was observed”. Also, the “inhibition of enzyme-mediated DNA cleavage” value in data set [5] was “do not inhibit the DNA cleavage step”. Besides, the “order of potency in decatenation assay” value in data set [6] was “much more potent than compound 6”. Further, the “inhibition of DNA relaxation” value in data set [2] is “complete (or near complete) inhibition”.

On to `Cl.Cl.NCCCNCC(O)COc1cc(O)c2c(=O)c3ccccc3oc2c1` (stereo not drawn) [compound 2], for which the “ability … by etoposide” value in data set [3] is on record as “competed with etoposide”. For the same molecule, in data set [5], the “inhibition of enzyme-mediated DNA cleavage” value was “do not inhibit the DNA cleavage step”. In addition, the “order of potency in decatenation assay” value in data set [6] was “much more potent than compound 6”. For the same molecule, the “inhibition of DNA relaxation” value in data set [2] is on record as “complete (or near complete) inhibition”.

In the case of `Cl.Cl.Cl.Cl.NCCCNCCCCNCCCNCC(O)COc1cc(O)c2c(=O)c3ccccc3oc2c1` (stereo not drawn) [compound 5], the solubility in assay entry in data set [7] is “solubility issues”. Besides, the half-inhibitory concentration (IC50) in data set [1] was ~1 µM and < 5 µM. Besides, the “ability … by etoposide” value in data set [3] is “competed with etoposide”. In addition, the “inhibition of enzyme-mediated DNA cleavage” value in data set [5] is “do not inhibit the DNA cleavage step”. For the same molecule, the “order of potency in decatenation assay” value in data set [6] was “much more potent than compound 6”. Moreover, in data set [2], the “inhibition of DNA relaxation” value was “complete (or near complete) inhibition”.
